Measured values from different studies.
Lines come from different studies, so protocols differ.
Target: MAP/microtubule affinity-regulating kinase 3 (MARK3, Homo sapiens, UniProt P27448)

| SMILES | test | setting | measurement | value |
| --- | --- | --- | --- | --- |
| Cc1nn(C)cc1-c1nc2c(N3CCN(Cc4ccc(Cl)cc4)CC3)c(Cl)cnc2[nH]1 | binding, competition with immobilised ligand | 1 µM | remaining binding | 45% |
| Nc1ncc(-c2nc(N3CCOCC3)nc(N3CCOCC3)n2)c(C(F)F)n1 | binding, competition with immobilised ligand | 10 µM | remaining binding | 100% |
| CC(C)(C)c1cc(C=C(C#N)C#N)cc(Br)c1O | enzyme activity, inhibitor | 0.5 µM | remaining activity | 105% |
| COc1cc(Nc2ncc(F)c(Nc3ccc4c(n3)NC(=O)C(C)(C)O4)n2)cc(OC)c1OC | binding, competition with immobilised ligand | 10 µM | inhibition | 63% |
| O=c1[nH]c2ccccc2n1C1CCN(Cc2ccc(-c3[nH]c4cc5ncnc5cc4nc3-c3ccccc3)cc2)CC1 | cell-free assay | 0.5 µM | remaining signal | 103% |
| Cn1cncc1[C@](O)(COc1ccc(C#N)cc1-c1ccc(OC(F)(F)F)cc1)c1ccc(C#N)cc1 | cell-free assay, competition with immobilised ligand | 1 µM | remaining binding | 100% |
| Cn1cc(-c2cc(F)cc(N3CCn4c(cc5c4CCCC5)C3=O)c2CO)cc(Nc2ccc(N3CCN(C4COC4)CC3)cn2)c1=O | enzyme activity, inhibitor | 0.1 µM | inhibition | 6% |
| COc1ncccc1-c1cnn2ccc(N3CCN(C(=O)OC(C)C)CC3)nc12 | binding, competition with immobilised ligand | 1 µM | remaining binding | 96% |
